From ChEMBL document CHEMBL1177836, “New quinoxaline 1, 4-di-N-oxides: anticancer and hypoxia-selective therapeutic agents” (Eur J Med Chem, 2010)
Converted amounts (≈) assume the structure as drawn.

Legend:
[1] = Cytotoxicity against mouse EAC cells in aerobic condition by trypan blue exclusion assay; type: functional, cell-based; conditions: Ehrlich
In short: (§1)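 EAC cells aspirated from ascitic fluid of pre-inoculated female Swiss albino mice, suspended at 2.5×10⁶ cells/ml. Compounds freshly diluted in DMSO, 0.1 ml added per tube. Parallel aerobic and anaerobic tube sets; anaerobic tubes gassed with N₂ throughout. Incubation 2 h, then centrifugation. Trypan blue exclusion with haemocytometer counts; % viability = unstained cells/total cells × 100. DMSO-only negative control.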

[2] = Cytotoxicity against mouse EAC cells in hypoxic condition by trypan blue exclusion assay; type: functional, cell-based; conditions: Ehrlich
In short: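 EAC suspension (2.5×10⁶ cells/ml, from ascitic fluid of pre-inoculated female Swiss albino mice) exposed 2 h to DMSO-dissolved compounds over 1–100 µg/ml, in air or under continuous N₂. Viability by trypan blue exclusion, haemocytometer counts. IC50 taken as the concentration causing 50% mortality in net cell numbers.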

[3] = Cytotoxicity against mouse EAC cells in aerobic condition assessed as cell viability at 100 ug/ml after 2 hrs by trypan blue exclusion assay; type: functional; conditions: Ehrlich, read-out: Activity; in short: as §1
[4] = Cytotoxicity against mouse EAC cells in hypoxic condition assessed as cell viability at 100 ug/ml after 2 hrs by trypan blue exclusion assay; type: functional; conditions: Ehrlich, read-out: Activity; in short: as §1
[5] = Cytotoxicity against mouse EAC cells in aerobic condition assessed as cell viability at 50 ug/ml after 2 hrs by trypan blue exclusion assay; type: functional; conditions: Ehrlich, read-out: Activity; in short: as §1
[6] = Cytotoxicity against mouse EAC cells in hypoxic condition assessed as cell viability at 50 ug/ml after 2 hrs by trypan blue exclusion assay; type: functional; conditions: Ehrlich, read-out: Activity; in short: as §1
[7] = Cytotoxicity against mouse EAC cells in aerobic condition assessed as cell viability at 25 ug/ml after 2 hrs by trypan blue exclusion assay; type: functional; conditions: Ehrlich, read-out: Activity; in short: as §1
[8] = Cytotoxicity against mouse EAC cells in hypoxic condition assessed as cell viability at 25 ug/ml after 2 hrs by trypan blue exclusion assay; type: functional; conditions: Ehrlich, read-out: Activity; in short: as §1
[9] = Cytotoxicity against mouse EAC cells in aerobic condition assessed as cell viability at 10 ug/ml after 2 hrs by trypan blue exclusion assay; type: functional; conditions: Ehrlich, read-out: Activity; in short: as §1
[10] = Cytotoxicity against mouse EAC cells in hypoxic condition assessed as cell viability at 10 ug/ml after 2 hrs by trypan blue exclusion assay; type: functional; conditions: Ehrlich, read-out: Activity; in short: as §1
[11] = Cytotoxicity against mouse EAC cells in aerobic condition assessed as cell viability at 5 ug/ml after 2 hrs by trypan blue exclusion assay; type: functional; conditions: Ehrlich, read-out: Activity; in short: as §1
[12] = Cytotoxicity against mouse EAC cells in hypoxic condition assessed as cell viability at 5 ug/ml after 2 hrs by trypan blue exclusion assay; type: functional; conditions: Ehrlich, read-out: Activity; in short: as §1
[13] = Cytotoxicity against mouse EAC cells in aerobic condition assessed as cell viability at 1 ug/ml after 2 hrs by trypan blue exclusion assay; type: functional; conditions: Ehrlich, read-out: Activity; in short: as §1
[14] = Cytotoxicity against mouse EAC cells in hypoxic condition assessed as cell viability at 1 ug/ml after 2 hrs by trypan blue exclusion assay; type: functional; conditions: Ehrlich, read-out: Activity; in short: as §1
[15] = Ratio of IC50 for mouse EAC cells in aerobic condition to IC50 for mouse EAC cells in hypoxic condition
Ehrlich = experiment: Cytotoxicity against mouse EAC cells in hypoxic condition assessed as concentration required for 1% cell survival
HepG2 = experiment: Growth inhibition of human HepG2 cells after 48 hrs by SRB assay; type: functional, cell-based; conditions: HepG2, 48 h
In short: (§2)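 Cells plated at 10⁴ per well and allowed 24 h to attach. Compounds dissolved in DMSO were added at 0.1, 2.5, 5 and 10 µg/ml and incubated 48 h at 37 °C under 5% CO₂. Cells were then fixed, washed and stained with sulforhodamine B, and colour intensity was read on an ELISA reader.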

U-251 = experiment: Growth inhibition of human U251 cells after 48 hrs by SRB assay; type: functional, cell-based; conditions: U-251, 48 h; in short: as §2

Row | HCR (IC50 air/IC50 hypoxia ratio) [15] | IC50 (HepG2) [µg/mL] | IC50 (U-251) [µg/mL] | SMILES | IC50 [1] [µg/mL] | IC50 [2] [µg/mL] | viability at 100 µg/mL [3] [%] | viability at 100 µg/mL [4] [%] | viability at 50 µg/mL [5] [%] | viability at 50 µg/mL [6] [%] | viability at 25 µg/mL [7] [%] | viability at 25 µg/mL [8] [%] | viability at 10 µg/mL [9] [%] | viability at 10 µg/mL [10] [%] | viability at 5 µg/mL [11] [%] | viability at 5 µg/mL [12] [%] | viability at 1 µg/mL [13] [%] | viability at 1 µg/mL [14] [%] | Potency (Ehrlich) [µg/mL]
1 | > 1 |  |  | Cc1c(C(=O)N=[N+]=[N-])[n+]([O-])c2cc(Cl)ccc2[n+]1[O-] | > 100 | > 100 | 81.8 | 59.1 | 91.2 | 70.3 | 98 | 84.2 | 98 | 88.3 | 98 | 92.6 | 100 | 99.3 | > 100
2 | > 40 | 5.69 (≈ 17.7 µM) | > 10 | CC(=O)N(C(C)=O)c1c(C#N)[n+]([O-])c2cc(Cl)ccc2[n+]1[O-] | > 100 | 2.5 (≈ 7.8 µM) | 77.7 | 0 | 78.9 | 1.3 | 80.7 | 3 | 83.9 | 12.6 | 99 | 30.3 | 99.6 | 75.4 | 22 (≈ 68.6 µM)
3 | > 1 | 4.95 (≈ 12.3 µM) | > 10 | CCOc1ccc(NCc2nc3cc(OC)ccc3[n+]([O-])c2-c2ccccc2)cc1 | > 100 | > 100 | 85 | 80.7 | 93.3 | 87 | 97.6 | 95 | 96.3 | 98 | 98.6 | 99 | 100 | 100 | > 100
4 | 10 | 0.5 (≈ 1.33 µM) | > 10 | COc1ccc(NC(=O)Nc2c(C)[n+]([O-])c3ccc(Cl)cc3[n+]2[O-])cc1 | 100 (≈ 267 µM) | 10 (≈ 26.7 µM) | 54.6 | 5.3 | 73.3 | 10.3 | 79.2 | 24.2 | 83 | 50.2 | 98 | 73.3 | 99.6 | 86.7 | > 100
5 | > 1.4 | 0.77 (≈ 1.85 µM) | > 10 | CCOc1ccc(/N=C/c2c(-c3ccccc3)[n+]([O-])c3ccc(OC)cc3[n+]2[O-])cc1 | > 100 | 70 (≈ 168 µM) | 84.1 | 30.5 | 91.1 | 64.9 | 92.3 | 84.4 | 95.4 | 92.9 | 99 | 97 | 99.3 | 99.3 | > 100
6 |  | > 10 | > 10 | Cc1c(NC(=O)OC(C)C)[n+]([O-])c2cc(Cl)ccc2[n+]1[O-] |  |  | 92 | 90.6 | 96.4 | 96.3 | 97 | 96 | 98.3 | 97.3 | 98.8 | 98.3 | 100 | 100 | 
